From PubChem BioAssay
Compounds with a hit are over-represented: about 3.5% of the library has one in this group of screens.
RGS4 block = inhibitors of human RGS4 | B-score at 10 µM | HEK293 M3R/RGS4 inducible, Fluo-4 calcium flux; active compounds read high; triggered by carbachol at its EC20 | P49798 | 310,000 tested, 0.45% active;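 active = B-score, a plate-corrected calcium signal, over three deviations above library mean, with baseline fluorescence within five deviations of library mean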;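 also: RGS4 expression induced by doxycycline in cells with stable M3 receptor; B-score is computed from the integrated fluorescence ratio over baseline after carbachol; higher B-score means a larger calcium signal and so more RGS4 inhibition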
Target sequence (P49798 whole entry, looked up): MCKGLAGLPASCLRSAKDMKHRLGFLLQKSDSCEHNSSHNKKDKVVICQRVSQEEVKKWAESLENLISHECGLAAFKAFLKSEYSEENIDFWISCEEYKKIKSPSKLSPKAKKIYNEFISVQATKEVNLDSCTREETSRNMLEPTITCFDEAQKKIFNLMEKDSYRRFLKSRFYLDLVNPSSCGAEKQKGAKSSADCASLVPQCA
MrgX1 ag = agonists of human MrgX1 receptor | 310,000 tested, 0.44% active | MrgX1-HEK293 cells, Fluo-4 calcium fluorescence, agonist mode; active compounds read high | B-score at 10 µM;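 active = calcium response B-score plate-corrected fluorescence ratio at least 3 library SD, with starting fluorescence B-score inside 5 SD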
Target sequence (Q96LB2 whole entry, looked up): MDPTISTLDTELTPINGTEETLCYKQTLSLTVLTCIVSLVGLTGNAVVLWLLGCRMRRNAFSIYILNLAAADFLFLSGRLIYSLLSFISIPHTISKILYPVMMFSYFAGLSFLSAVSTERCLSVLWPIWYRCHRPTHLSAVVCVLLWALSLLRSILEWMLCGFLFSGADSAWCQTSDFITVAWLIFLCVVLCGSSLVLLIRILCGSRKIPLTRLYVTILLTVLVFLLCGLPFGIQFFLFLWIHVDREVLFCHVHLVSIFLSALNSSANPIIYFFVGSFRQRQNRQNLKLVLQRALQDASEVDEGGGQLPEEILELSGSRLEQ
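Material – MrgX1-expressing HEK293 cells · Input – 15,000 cells seeded per well · Dosing – compound as first of three additions · Times – overnight seeding, then 1 h dark dye loading · Measured by – kinetic Fluo-4 NW fluorescence of intracellular calcium · Read-out – B-scored fluorescence response ratio · Benchmarks – positive and negative control wells on each plate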
RGS4 pot = potentiators or activators of RGS4 | HEK293 M3R/inducible RGS4, carbachol calcium flux Fluo4; active compounds read low | B-score at 10 µM | 310,000 tested, 0.92% active | AID 463111;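 active = B-score of the integrated calcium signal more than 4 SD below the library mean, with starting fluorescence not abnormally high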;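 also: negative B-score means reduced calcium response which marks RGS4 activation or potentiation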
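test system = HEK293 cells with stable M3R and inducible RGS4 | schedule = recording 10 s baseline at 1 Hz, 100 s post-agonist | technique = Fluo4-AM (2 µM) calcium-flux fluorescence, kinetic read | measure = Agonist-evoked peak-minus-minimum fluorescence over baseline, integrated ratio, B score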
MrgX1 antagonist = human MrgX1 receptor antagonism, primary screen. B-score at 10 µM. MRGX1-HEK293 calcium flux, Fluo-4, BAM8-22 antagonism; active compounds read low. 310,000 tested, 1.3% active;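 active = calcium-response B-score plate-corrected more than 3 library SD below zero, starting fluorescence within 5 deviations, no agonist response on first addition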;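 also: peak minus trough fluorescence over baseline after final BAM8-22 challenge near maximal dose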
MrgX1 allo act = allosterically activates human MrgX1 receptor signaling; AID 588675; B-score at 10 µM; MrgX1-HEK293, Fluo-4 calcium flux, FDSS; active compounds read high; Q96LB2; 310,000 tested, 0.63% active;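 active = plate-corrected calcium response at least 3 library SD above typical, normal starting fluorescence, not activating the receptor alone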;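 also: compound read alongside a low EC10 to EC30 dose of BAM8-22 agonist; peak minus trough fluorescence over baseline measured at the second addition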
MrgX1 ant reconf = human MrgX1 receptor antagonism, re-confirmation screen | shares compounds with MrgX1 antagonist | MrgX1-HEK293, BAM8-22 calcium flux, Fluo-4; active compounds read low | remaining BAM8-22 calcium response % of control (active compounds read low), % at 10 µM | 2,300 tested, 19% active;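 active = remaining agonist calcium response no higher than 100% minus 3 SD of agonist-only control wells, with starting fluorescence near control levels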;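 also: agonist BAM8-22 given at a near maximal EC90 to ECmax level; peak minus minimum fluorescence divided by baseline after agonist addition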
HEK293 Ca flux = counter-screen for MrgX1 antagonists: effect in parental HEK293 cells. shares compounds with MrgX1 antagonist. Fluo-4 calcium fluorescence, FDSS. fluorescence ratio F(max-min)/F0 at 10 µM. 4,000 tested, 2% active. AID 624111;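 active = duplicate-averaged calcium fluorescence ratio at least three times the standard deviation of buffer wells, a nonspecific response in parental cells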
HEK293 Ca counter = counter-screen for MrgX1 allosteric activators: effect in parental HEK293 cells; shares compounds with MrgX1 antagonist; parental HEK293 calcium flux, Fluo-4 fluorescence ratio; active compounds read high; fluorescence ratio F(max-min)/F0 at 10 µM; 4,000 tested, 0.4% active;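 active = calcium fluorescence ratio, averaged over duplicates, at least 3 SD of the buffer-well ratio, meaning a nonspecific response in receptor-free cells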;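 also: untransfected parental HEK293 lacking MrgX1 used as counterscreen for MrgX1 allosteric activators; fluorescence change taken during the second addition on a kinetic imager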
HEK293 Ca cntr2 = counter-screen for MrgX1 activators: effect in parental HEK293 cells. Fluo-4 calcium fluorescence (FDSS); active compounds read high. 4,000 tested, 8.7% active. fluorescence ratio F(max-min)/F0 at 10 µM. shares compounds with MrgX1 antagonist;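 active = calcium fluorescence ratio at least three times the spread of buffer wells, meaning a non-specific response in parental cells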
Of the large screens only hits and unclear results are named; the others gave an inactive call (follow-up assays come after a bar, where shown).

CC(=O)Nc1ccc(NS(=O)(=O)C(F)(F)F)cc1	MrgX1 antagonist -8.7 | MrgX1 ant reconf inactive | HEK293 Ca flux inactive | HEK293 Ca counter inactive | HEK293 Ca cntr2 inactive
Cc1ccc(C(=O)/C=C/c2ccc(Br)cc2)o1	none
Cc1cc(C(=O)CN2C(=O)NC(C)(c3cccc(Br)c3)C2=O)c(C)n1Cc1ccco1 (stereo unspecified)	none
Oc1ccc(Nc2nnc(-c3ccc(O)cc3)c3ccccc23)cc1	none
CCC1(c2ccccc2)NC(=O)N(CC(=O)Nc2cc(S(=O)(=O)N3CCCCC3)ccc2OC(C)C)C1=O (stereo unspecified)	none
CCn1c(N2CCN(Cc3ccc([N+](=O)[O-])cc3)CC2)nc2ccccc21	none
CN(Cc1nc(-c2ccc3c(c2)OCO3)no1)CC1(N2CCOCC2)CCCCC1	none
O=C(CN1C(=O)C2C3c4ccccc4C(c4ccccc43)C2C1=O)N1CCOCC1 (stereo unspecified)	MrgX1 antagonist -5.2 | MrgX1 ant reconf inactive | HEK293 Ca flux inactive | HEK293 Ca counter inactive | HEK293 Ca cntr2 inactive
CSc1nc2ccc(NC(=O)C3CCCO3)cc2s1 (stereo unspecified)	MrgX1 antagonist -6.8 | MrgX1 ant reconf inactive | HEK293 Ca flux inactive | HEK293 Ca counter inactive | HEK293 Ca cntr2 inactive
O=C(Nc1cccnc1)C1CCN(S(=O)(=O)c2ccc(Cl)cc2)CC1	MrgX1 antagonist -7.9 | MrgX1 ant reconf inactive | HEK293 Ca flux inactive | HEK293 Ca counter inactive | HEK293 Ca cntr2 inactive
COc1ccc(OC)c(CN2CCN(Cc3cccc4ccccc34)CC2)c1	none
CCOc1ccc(OCCN2C(=O)NC3(CCCc4ccccc43)C2=O)cc1 (stereo unspecified)	MrgX1 antagonist -5.47 | MrgX1 ant reconf inactive | HEK293 Ca flux inactive | HEK293 Ca counter inactive | HEK293 Ca cntr2 inactive
Cn1nc(C(C)(C)C)c(NC(=O)c2cccs2)c1C(C)(C)C	none
CC(/C=C1\SC(=S)N(C(C(=O)O)c2ccccc2)C1=O)=C\c1ccccc1 (stereo unspecified)	RGS4 pot -7.4, MrgX1 antagonist -14 | MrgX1 ant reconf inactive | HEK293 Ca flux inactive | HEK293 Ca counter inactive | HEK293 Ca cntr2 inactive
CN1CCN(C(c2ccc(Br)cc2)c2cc(Cl)c3cccnc3c2O)CC1 (stereo unspecified)	MrgX1 antagonist -5.34 | MrgX1 ant reconf inactive | HEK293 Ca flux inactive | HEK293 Ca counter inactive | HEK293 Ca cntr2 inactive
CCOC(=O)C1CCN(c2ncnc3c2cnn3-c2ccccc2)CC1	MrgX1 antagonist -5 | MrgX1 ant reconf inactive | HEK293 Ca flux inactive | HEK293 Ca counter inactive | HEK293 Ca cntr2 inactive
CC(C)c1ccccc1NC(=O)C1CC(=O)N(C2CCCC2)C1 (stereo unspecified)	MrgX1 antagonist -5.12 | MrgX1 ant reconf inactive | HEK293 Ca flux inactive | HEK293 Ca counter inactive | HEK293 Ca cntr2 inactive
O=C(OCc1nnc(-c2ccccc2)o1)C1CC(=O)N(Cc2ccco2)C1 (stereo unspecified)	MrgX1 antagonist -5.04 | MrgX1 ant reconf inactive | HEK293 Ca flux inactive | HEK293 Ca counter inactive | HEK293 Ca cntr2 inactive
Cn1cc(S(=O)(=O)N2CCCC2)cc1C(=O)N1CCN(c2ccccc2)CC1	MrgX1 antagonist -7.7 | MrgX1 ant reconf 84% | HEK293 Ca flux inactive | HEK293 Ca counter inactive | HEK293 Ca cntr2 inactive
CCN(CC(=O)Nc1ccc2c(c1)OCCO2)c1nc(-c2cccnc2)nc2ccccc12	MrgX1 antagonist -11 | MrgX1 ant reconf inactive | HEK293 Ca flux inactive | HEK293 Ca counter inactive | HEK293 Ca cntr2 inactive
CC(C)[C@@H](C(=O)OCC(=O)Nc1ccc2c(c1)OCO2)N1C(=O)c2ccccc2C1=O	MrgX1 antagonist -5.3 | MrgX1 ant reconf inactive | HEK293 Ca flux inactive | HEK293 Ca counter inactive | HEK293 Ca cntr2 inactive
Cc1cc(C(=O)OCC(=O)N2CCN(c3ccccc3)CC2)c2ccccc2n1	MrgX1 antagonist -5.5 | MrgX1 ant reconf inactive | HEK293 Ca flux inactive | HEK293 Ca counter inactive | HEK293 Ca cntr2 inactive
COc1ccc(N2C(=O)C3CCCCC3C2=O)cc1NC(=O)c1ccccc1 (stereo unspecified)	none
CCC(C)n1nnc2c(=O)oc3ccccc3c21 (stereo unspecified)	MrgX1 antagonist -6.47 | MrgX1 ant reconf inactive | HEK293 Ca flux inactive | HEK293 Ca counter inactive | HEK293 Ca cntr2 inactive
COc1cccc(CN2CC(C(=O)N3CCN(c4ccc(Cl)cc4)CC3)CCC2=O)c1 (stereo unspecified)	none
Nc1nc(N)c(Cc2ccc(Cl)cc2Cl)c(N)n1	MrgX1 antagonist -4.8 | MrgX1 ant reconf 71% | HEK293 Ca flux inactive | HEK293 Ca counter inactive | HEK293 Ca cntr2 inactive
CCCCn1c(=O)[nH]c(=O)c2c1nc(CN1C(=O)c3ccccc3S1(=O)=O)n2CCC	none
Cc1ccccc1OCCCN1CCCC1	MrgX1 antagonist -7.22 | MrgX1 ant reconf inactive | HEK293 Ca flux inactive | HEK293 Ca counter inactive | HEK293 Ca cntr2 inactive
O=C(O)c1ccc(-n2c(=O)c3ccccc3c3ccccc3c2=O)cc1	MrgX1 antagonist -6.34 | MrgX1 ant reconf inactive | HEK293 Ca flux inactive | HEK293 Ca counter inactive | HEK293 Ca cntr2 inactive
CCn1c(/C=C/c2c(C)[nH]c3ccccc23)nc2ccccc2c1=O	MrgX1 antagonist -5.3 | MrgX1 ant reconf inactive | HEK293 Ca flux inactive | HEK293 Ca counter inactive | HEK293 Ca cntr2 inactive
CC(C)(C)n1nnnc1C(c1cccnc1)N1CCN(c2cccc(C(F)(F)F)c2)CC1 (stereo unspecified)	none
COC(=O)C(NC(=O)c1ccccc1)c1ccccc1 (stereo unspecified)	MrgX1 antagonist -9.4 | MrgX1 ant reconf inactive | HEK293 Ca flux inactive | HEK293 Ca counter inactive | HEK293 Ca cntr2 inactive
CC(OC(=O)c1nc(Cl)ccc1Cl)C(=O)Nc1ccc2c(c1)OCCO2 (stereo unspecified)	none
COCCNC(=O)c1cc2oc3ccccc3c2n1C	MrgX1 antagonist -5.02 | MrgX1 ant reconf inactive | HEK293 Ca flux inactive | HEK293 Ca counter inactive | HEK293 Ca cntr2 inactive
CCN(CCN(C)C)C(=O)c1ccc2c(c1NCCO)C(=O)c1ccccc1C2=O	none
CC(NS(=O)(=O)OCC(Cl)(Cl)Cl)c1ccc(Br)cc1 (stereo unspecified)	none
CC1(c2nnc(-c3ccc(F)cc3)o2)CC(c2c(Cl)cccc2Cl)=NO1 (stereo unspecified)	none
Cc1ccnc(Nc2nc(-c3ccc(Cl)cc3)cs2)c1	none
COc1ccc(C2/C(=C(/O)c3ccc(C)cc3)C(=O)C(=O)N2CCCN2CCOCC2)cc1 (stereo unspecified)	none
O=C(NC1CCS(=O)(=O)C1)C12CC3CC(CC(C3)C1)C2 (stereo unspecified)	MrgX1 antagonist -9.4 | MrgX1 ant reconf inactive | HEK293 Ca flux inactive | HEK293 Ca counter inactive | HEK293 Ca cntr2 inactive
CSc1ccc(CN(C)C(=O)c2cc(=O)[nH]c3ccccc23)cc1	none
CCCn1c(C(C)NS(=O)(=O)c2ccccc2)n[nH]c1=S (stereo unspecified)	none
